According to ChEMBL document CHEMBL1137710, “Synthesis and in vitro antitumor activity of new quinoxaline derivatives” (2009):

Key:
Type in all cases: functional
HT-29 = test: Growth inhibition of human HT-29 cells after 48 hrs by sulforhodamine B assay; conditions: HT-29, 48 h
Method in brief: (§1)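 NCI 60-human-tumor-cell-line panel, with compounds tested over a 5-log dose range. Values are taken from dose-response curves as log10 molar concentrations: GI50 is 50% net growth inhibition, TGI is total growth inhibition, and LC50 is 50% net cell death.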

NCI-H226 = test: Growth inhibition of human NCI-H226 cells after 48 hrs by sulforhodamine B assay; conditions: NCI-H226, 48 h; method in brief: as §1
EKVX = test: Growth inhibition of human EKVX cells after 48 hrs by sulforhodamine B assay; method in brief: as §1
MOLT-4 = test: Growth inhibition of human MOLT4 cells after 48 hrs by sulforhodamine B assay; conditions: MOLT-4, 48 h; method in brief: as §1
A549 = test: Growth inhibition of human A549 cells after 48 hrs by sulforhodamine B assay; conditions: A549, 48 h; method in brief: as §1
DU-145 = test: Growth inhibition of human DU145 cells after 48 hrs by sulforhodamine B assay; conditions: DU-145, 48 h; method in brief: as §1
SK-MEL-2 = test: Growth inhibition of human SK-MEL-2 cells after 48 hrs by sulforhodamine B assay; conditions: SK-MEL-2, 48 h; method in brief: as §1
SK-MEL-5 = test: Growth inhibition of human SK-MEL-5 cells after 48 hrs by sulforhodamine B assay; conditions: SK-MEL-5, 48 h; method in brief: as §1
HOP-92 = test: Growth inhibition of human HOP92 cells after 48 hrs by sulforhodamine B assay; conditions: HOP-92, 48 h; method in brief: as §1
UACC-257 = test: Growth inhibition of human UACC257 cells after 48 hrs by sulforhodamine B assay; conditions: UACC-257, 48 h
Method in brief: (§2)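 Run in the NCI 60-human-tumour-cell-line panel, tested over a 5-log dose range. Dose–response curves gave three values per cell line, each as a log10 molar concentration: GI50 (50% inhibition of net cell growth), TGI (total inhibition of net growth) and LC50 (50% net cell death). The mean graph midpoint is the arithmetic mean over all lines, with insensitive lines entered at the highest concentration tested.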

KM12 = test: Growth inhibition of human KM12 cells after 48 hrs by sulforhodamine B assay; conditions: KM12, 48 h; method in brief: as §1
SR = test: Growth inhibition of human SR cells after 48 hrs by sulforhodamine B assay; method in brief: as §2
COLO 205 = test: Growth inhibition of human COLO205 cells after 48 hrs by sulforhodamine B assay; conditions: COLO 205, 48 h; method in brief: as §1
NCI-H460 = test: Growth inhibition of human NCI-H460 cells after 48 hrs by sulforhodamine B assay; conditions: NCI-H460, 48 h; method in brief: as §1
SF-295 = test: Growth inhibition of human SF295 cells after 48 hrs by sulforhodamine B assay; conditions: SF-295, 48 h; method in brief: as §1
SNB-75 = test: Growth inhibition of human SNB75 cells after 48 hrs by sulforhodamine B assay; conditions: SNB-75, 48 h; method in brief: as §2
SK-OV-3 = test: Growth inhibition of human SKOV3 cells after 48 hrs by sulforhodamine B assay; conditions: SK-OV-3, 48 h; method in brief: as §1
MDA-MB-231 = test: Growth inhibition of human MDA-MB-231 cells after 48 hrs by sulforhodamine B assay; conditions: MDA-MB-231, 48 h; method in brief: as §1
RXF 393 = test: Growth inhibition of human RXF393 cells after 48 hrs by sulforhodamine B assay; conditions: RXF 393, 48 h; method in brief: as §1
ACHN = test: Growth inhibition of human ACHN cells after 48 hrs by sulforhodamine B assay
SF-539 = test: Growth inhibition of human SF539 cells after 48 hrs by sulforhodamine B assay; conditions: SF-539, 48 h; method in brief: as §1
TK-10 = test: Growth inhibition of human TK10 cells after 48 hrs by sulforhodamine B assay; conditions: TK-10, 48 h; method in brief: as §2
BT-549 = test: Growth inhibition of human BT549 cells after 48 hrs by sulforhodamine B assay; conditions: BT-549, 48 h; method in brief: as §1
HCT-116 = test: Growth inhibition of human HCT116 cells after 48 hrs by sulforhodamine B assay; conditions: HCT-116, 48 h; method in brief: as §1
OVCAR-5 = test: Growth inhibition of human OVCAR5 cells after 48 hrs by sulforhodamine B assay; conditions: OVCAR-5, 48 h; method in brief: as §1
NCI-H23 = test: Growth inhibition of human NCI-H23 cells after 48 hrs by sulforhodamine B assay; conditions: NCI-H23, 48 h; method in brief: as §1
[1] = read-out: pLC50 (the source's name) (converted)

Structure (SMILES): Nc1cc(N)c2nc(-c3ccccc3)c(Oc3ccc(F)cc3)nc2c1
- GI50 (HT-29): 22.9 µM
- LC50 (HT-29): > 100 µM
- TGI (HT-29; read-out: pTGI (converted)): 51.3 µM
- GI50 (NCI-H226): 20.4 µM
- LC50 (NCI-H226): > 100 µM
- TGI (NCI-H226; read-out: pTGI (converted)): 49 µM
- GI50 (EKVX): 14.8 µM
- LC50 (50% net cell kill) (EKVX): 77.6 µM
- TGI (EKVX; read-out: pTGI (converted)): 33.9 µM
- GI50 (MOLT-4): 6.61 µM
- LC50 (MOLT-4): > 100 µM
- TGI (MOLT-4; read-out: pTGI (converted)): > 100 µM
- GI50 (A549): 24 µM
- LC50 (A549): 89.1 µM
- TGI (A549; read-out: pTGI (converted)): 46.8 µM
- GI50 (DU-145): 0.46 µM
- CC50 (DU-145; [1]): > 100 µM
- TGI (DU-145; read-out: pTGI (converted)): 87.1 µM
- GI50 (SK-MEL-2): 42.7 µM
- CC50 (SK-MEL-2; [1]): > 100 µM
- TGI (SK-MEL-2; read-out: pTGI (converted)): > 100 µM
- GI50 (SK-MEL-5): 12.3 µM
- CC50 (SK-MEL-5; [1]): 83.2 µM
- TGI (SK-MEL-5; read-out: pTGI (converted)): 31.6 µM
- GI50 (HOP-92): 12.3 µM
- LC50 (50% net cell death) (HOP-92): 72.4 µM
- TGI (HOP-92; read-out: pTGI (converted)): 29.5 µM
- GI50 (UACC-257): 23.4 µM
- CC50 (UACC-257; [1]): 77.6 µM
- TGI (UACC-257; read-out: pTGI (converted)): 42.7 µM
- GI50 (KM12): 14.5 µM
- LC50 (50% net cell kill) (KM12): > 100 µM
- TGI (KM12; read-out: pTGI (converted)): 40.7 µM
- GI50 (SR): 8.13 µM
- LC50 (concentration giving 50% net cell death) (SR): > 100 µM
- TGI (SR; read-out: pTGI (converted)): > 100 µM
- GI50 (COLO 205): 20 µM
- LC50 (50% net cell kill) (COLO 205): 66.1 µM
- TGI (COLO 205; read-out: pTGI (converted)): 36.3 µM
- GI50 (NCI-H460): 39.8 µM
- LC50 (50% net cell kill) (NCI-H460): > 100 µM
- TGI (NCI-H460; read-out: pTGI (converted)): > 100 µM
- GI50 (SF-295): 20.4 µM
- LC50 (50% net cell kill) (SF-295): 72.4 µM
- TGI (SF-295; read-out: pTGI (converted)): 38.9 µM
- GI50 (SNB-75): 23.4 µM
- LC50 (SNB-75): > 100 µM
- TGI (SNB-75; read-out: pTGI (converted)): 49 µM
- GI50 (SK-OV-3): 20.9 µM
- CC50 (SK-OV-3; [1]): 83.2 µM
- TGI (SK-OV-3; read-out: pTGI (converted)): 41.7 µM
- GI50 (MDA-MB-231): 3.89 µM
- CC50 (MDA-MB-231; [1]): > 100 µM
- TGI (MDA-MB-231; read-out: pTGI (converted)): 28.8 µM
- GI50 (RXF 393): 19.1 µM
- CC50 (RXF 393; [1]): > 100 µM
- TGI (RXF 393; read-out: pTGI (converted)): > 100 µM
- GI50 (ACHN): 13.8 µM
- CC50 (ACHN; [1]): 81.3 µM
- TGI (ACHN; read-out: pTGI (converted)): 33.1 µM
- GI50 (SF-539): 18.2 µM
- LC50 (SF-539): 70.8 µM
- TGI (SF-539; read-out: pTGI (converted)): 35.5 µM
- GI50 (TK-10): 16.6 µM
- CC50 (TK-10; [1]): 64.6 µM
- TGI (TK-10; read-out: pTGI (converted)): 32.4 µM
- GI50 (BT-549): 15.1 µM
- CC50 (BT-549; [1]): 81.3 µM
- TGI (BT-549; read-out: pTGI (converted)): 34.7 µM
- GI50 (HCT-116): 14.8 µM
- LC50 (concentration causing 50% net cell death) (HCT-116): > 100 µM
- TGI (HCT-116; read-out: pTGI (converted)): 81.3 µM
- GI50 (OVCAR-5): 20.4 µM
- CC50 (OVCAR-5; [1]): > 100 µM
- TGI (OVCAR-5; read-out: pTGI (converted)): 47.9 µM
- GI50 (NCI-H23): 20.9 µM
- LC50 (50% net cell kill concentration) (NCI-H23): 77.6 µM
- TGI (NCI-H23; read-out: pTGI (converted)): 39.8 µM
